Assay results as given in ChEMBL document CHEMBL4689842, “EUbOPEN Chemogenomics Library wave 1” (2021).

Test system: Fibroblast
Assay: Multiplex assay against human fibroblast
Format: toxicity, cell-based
Outline: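 Compound was added to live cells that had been stained at seeding with Hoechst33342, BioTracker Green Microtubule Cytoskeleton Dye, MitoTracker Red and Annexin V Alexa Fluor 680, and imaging followed on a CQ1 microscope at 37°C and 5% CO2. CellPathfinder machine-learning gating divided cells into Hoechst high-intensity objects or normal cells, normal cells into healthy, pyknosed or fragmented nuclei, and pyknosed cells into mitotic or apoptotic. Tubulin, mitochondrial-mass and membrane-permeability phenotypes are per cents of healthy-nucleus cells.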

[1] = 12 h, 1 µM, compound concentration 1 uM, replicate 1
[2] = 12 h, 1 µM, compound concentration 1 uM, replicate 2
[3] = 12 h, 10 µM, compound concentration 10 uM, replicate 1
[4] = 12 h, 10 µM, compound concentration 10 uM, replicate 2
[5] = 24 h, 1 µM, compound concentration 1 uM, replicate 1
[6] = 24 h, 1 µM, compound concentration 1 uM, replicate 2
[7] = 24 h, 10 µM, compound concentration 10 uM, replicate 1
[8] = 24 h, 10 µM, compound concentration 10 uM, replicate 2
[9] = 48 h, 1 µM, compound concentration 1 uM, replicate 1
[10] = 48 h, 1 µM, compound concentration 1 uM, replicate 2
[11] = 48 h, 10 µM, compound concentration 10 uM, replicate 1
[12] = 48 h, 10 µM, compound concentration 10 uM, replicate 2

CC(C)CC(=O)Nc1[nH]nc2c1CN(C(=O)C1CCN(C)CC1)C2(C)C [PHA-793887]
Population Apoptotic (%) [1]: 81% | Population Fragmented Nuclei (%) [1]: 21% | Population Healthy Nuclei (%) [1]: 60% | Population Hoechst High Intensity Objects (%) [1]: 11% | Population Membrane Permeable-Phenotype (%) [1]: 4% | Population Mitochondria Different-Phenotype (%) [1]: 3% | Population Mitotic Cells (%) [1]: 18% | Population Normal (%) [1]: 88% | Population Pyknosed Nuclei (%) [1]: 18% | Population Tubulin-Different-Phenotype (%) [1]: 4% | Total Cell Count [1]: 233 | Population Apoptotic (%) [2]: 50% | Population Fragmented Nuclei (%) [2]: 48% | Population Healthy Nuclei (%) [2]: 31% | Population Hoechst High Intensity Objects (%) [2]: 46% | Population Membrane Permeable-Phenotype (%) [2]: 22% | Population Mitochondria Different-Phenotype (%) [2]: 44% | Population Mitotic Cells (%) [2]: 50% | Population Normal (%) [2]: 53% | Population Pyknosed Nuclei (%) [2]: 20% | Population Tubulin-Different-Phenotype (%) [2]: 22% | Total Cell Count [2]: 54 | Population Apoptotic (%) [3]: 73% | Population Fragmented Nuclei (%) [3]: 23% | Population Healthy Nuclei (%) [3]: 66% | Population Hoechst High Intensity Objects (%) [3]: 12% | Population Membrane Permeable-Phenotype (%) [3]: 4% | Population Mitochondria Different-Phenotype (%) [3]: 7% | Population Mitotic Cells (%) [3]: 26% | Population Normal (%) [3]: 87% | Population Pyknosed Nuclei (%) [3]: 10% | Population Tubulin-Different-Phenotype (%) [3]: 4% | Total Cell Count [3]: 277 | Population Apoptotic (%) [4]: 33% | Population Fragmented Nuclei (%) [4]: 68% | Population Healthy Nuclei (%) [4]: 24% | Population Hoechst High Intensity Objects (%) [4]: 33% | Population Membrane Permeable-Phenotype (%) [4]: 20% | Population Mitochondria Different-Phenotype (%) [4]: 40% | Population Mitotic Cells (%) [4]: 66% | Population Normal (%) [4]: 66% | Population Pyknosed Nuclei (%) [4]: 7% | Population Tubulin-Different-Phenotype (%) [4]: 30% | Total Cell Count [4]: 62 | Population Apoptotic (%) [5]: 71% | Population Fragmented Nuclei (%) [5]: 20% | Population Healthy Nuclei (%) [5]: 65% | Population Hoechst High Intensity Objects (%) [5]: 13% | Population Membrane Permeable-Phenotype (%) [5]: 6% | Population Mitochondria Different-Phenotype (%) [5]: 1% | Population Mitotic Cells (%) [5]: 28% | Population Normal (%) [5]: 86% | Population Tubulin-Different-Phenotype (%) [5]: 3% | Total Cell Count [5]: 225 | Population Apoptotic (%) [6]: 66% | Population Fragmented Nuclei (%) [6]: 57% | Population Healthy Nuclei (%) [6]: 28% | Population Hoechst High Intensity Objects (%) [6]: 37% | Population Membrane Permeable-Phenotype (%) [6]: 16% | Population Mitochondria Different-Phenotype (%) [6]: 25% | Population Mitotic Cells (%) [6]: 33% | Population Normal (%) [6]: 62% | Population Pyknosed Nuclei (%) [6]: 14% | Population Tubulin-Different-Phenotype (%) [6]: 16% | Total Cell Count [6]: 67 | Population Apoptotic (%) [7]: 61% | Population Fragmented Nuclei (%) [7]: 23% | Population Healthy Nuclei (%) [7]: 64% | Population Hoechst High Intensity Objects (%) [7]: 11% | Population Membrane Permeable-Phenotype (%) [7]: 3% | Population Mitochondria Different-Phenotype (%) [7]: 6% | Population Mitotic Cells (%) [7]: 38% | Population Normal (%) [7]: 88% | Population Pyknosed Nuclei (%) [7]: 12% | Population Tubulin-Different-Phenotype (%) [7]: 6% | Total Cell Count [7]: 284 | Population Apoptotic (%) [8]: 100% | Population Fragmented Nuclei (%) [8]: 72% | Population Healthy Nuclei (%) [8]: 20% | Population Hoechst High Intensity Objects (%) [8]: 32% | Population Membrane Permeable-Phenotype (%) [8]: 0% | Population Mitochondria Different-Phenotype (%) [8]: 11% | Population Mitotic Cells (%) [8]: 0% | Population Normal (%) [8]: 67% | Population Pyknosed Nuclei (%) [8]: 6% | Population Tubulin-Different-Phenotype (%) [8]: 22% | Total Cell Count [8]: 64

CCCSc1nc(N[C@@H]2C[C@H]2c2ccc(F)c(F)c2)c2nnn([C@@H]3C[C@H](OCCO)[C@@H](O)[C@H]3O)c2n1 [TICAGRELOR]
Population Apoptotic (%) [1]: 55% | Population Fragmented Nuclei (%) [1]: 17% | Population Healthy Nuclei (%) [1]: 48% | Population Hoechst High Intensity Objects (%) [1]: 9% | Population Membrane Permeable-Phenotype (%) [1]: 21% | Population Mitochondria Different-Phenotype (%) [1]: 5% | Population Mitotic Cells (%) [1]: 44% | Population Normal (%) [1]: 90% | Population Pyknosed Nuclei (%) [1]: 33% | Population Tubulin-Different-Phenotype (%) [1]: 46% | Total Cell Count [1]: 179 | Population Apoptotic (%) [2]: 66% | Population Fragmented Nuclei (%) [2]: 1% | Population Healthy Nuclei (%) [2]: 93% | Population Hoechst High Intensity Objects (%) [2]: 5% | Population Membrane Permeable-Phenotype (%) [2]: 5% | Population Mitochondria Different-Phenotype (%) [2]: 18% | Population Mitotic Cells (%) [2]: 33% | Population Normal (%) [2]: 94% | Population Pyknosed Nuclei (%) [2]: 4% | Population Tubulin-Different-Phenotype (%) [2]: 13% | Total Cell Count [2]: 82 | Population Apoptotic (%) [3]: 56% | Population Fragmented Nuclei (%) [3]: 29% | Population Healthy Nuclei (%) [3]: 27% | Population Hoechst High Intensity Objects (%) [3]: 12% | Population Membrane Permeable-Phenotype (%) [3]: 12% | Population Mitochondria Different-Phenotype (%) [3]: 78% | Population Mitotic Cells (%) [3]: 43% | Population Normal (%) [3]: 87% | Population Pyknosed Nuclei (%) [3]: 43% | Population Tubulin-Different-Phenotype (%) [3]: 90% | Total Cell Count [3]: 139 | Population Apoptotic (%) [4]: 75% | Population Fragmented Nuclei (%) [4]: 7% | Population Healthy Nuclei (%) [4]: 79% | Population Hoechst High Intensity Objects (%) [4]: 11% | Population Membrane Permeable-Phenotype (%) [4]: 43% | Population Mitochondria Different-Phenotype (%) [4]: 98% | Population Mitotic Cells (%) [4]: 25% | Population Normal (%) [4]: 88% | Population Pyknosed Nuclei (%) [4]: 12% | Population Tubulin-Different-Phenotype (%) [4]: 96% | Total Cell Count [4]: 67 | Population Apoptotic (%) [5]: 43% | Population Fragmented Nuclei (%) [5]: 18% | Population Healthy Nuclei (%) [5]: 62% | Population Hoechst High Intensity Objects (%) [5]: 9% | Population Membrane Permeable-Phenotype (%) [5]: 26% | Population Mitochondria Different-Phenotype (%) [5]: 12% | Population Mitotic Cells (%) [5]: 56% | Population Normal (%) [5]: 90% | Population Pyknosed Nuclei (%) [5]: 19% | Population Tubulin-Different-Phenotype (%) [5]: 50% | Total Cell Count [5]: 172 | Population Apoptotic (%) [6]: 57% | Population Fragmented Nuclei (%) [6]: 3% | Population Healthy Nuclei (%) [6]: 87% | Population Hoechst High Intensity Objects (%) [6]: 2% | Population Membrane Permeable-Phenotype (%) [6]: 4% | Population Mitochondria Different-Phenotype (%) [6]: 20% | Population Mitotic Cells (%) [6]: 42% | Population Normal (%) [6]: 97% | Population Pyknosed Nuclei (%) [6]: 8% | Population Tubulin-Different-Phenotype (%) [6]: 11% | Total Cell Count [6]: 81 | Population Apoptotic (%) [7]: 55% | Population Fragmented Nuclei (%) [7]: 27% | Population Healthy Nuclei (%) [7]: 33% | Population Hoechst High Intensity Objects (%) [7]: 16% | Population Membrane Permeable-Phenotype (%) [7]: 18% | Population Mitochondria Different-Phenotype (%) [7]: 67% | Population Mitotic Cells (%) [7]: 44% | Population Normal (%) [7]: 83% | Population Pyknosed Nuclei (%) [7]: 38% | Population Tubulin-Different-Phenotype (%) [7]: 94% | Total Cell Count [7]: 133 | Population Apoptotic (%) [8]: 83% | Population Fragmented Nuclei (%) [8]: 7% | Population Healthy Nuclei (%) [8]: 73% | Population Hoechst High Intensity Objects (%) [8]: 8% | Population Membrane Permeable-Phenotype (%) [8]: 65% | Population Mitochondria Different-Phenotype (%) [8]: 97% | Population Mitotic Cells (%) [8]: 16% | Population Normal (%) [8]: 91% | Population Pyknosed Nuclei (%) [8]: 19% | Population Tubulin-Different-Phenotype (%) [8]: 97% | Total Cell Count [8]: 80 | Population Apoptotic (%) [9]: 44% | Population Fragmented Nuclei (%) [9]: 25% | Population Healthy Nuclei (%) [9]: 55% | Population Hoechst High Intensity Objects (%) [9]: 9% | Population Membrane Permeable-Phenotype (%) [9]: 16% | Population Mitochondria Different-Phenotype (%) [9]: 5% | Population Mitotic Cells (%) [9]: 55% | Population Normal (%) [9]: 90% | Population Pyknosed Nuclei (%) [9]: 19% | Population Tubulin-Different-Phenotype (%) [9]: 36% | Total Cell Count [9]: 167 | Population Apoptotic (%) [10]: 66% | Population Fragmented Nuclei (%) [10]: 27% | Population Healthy Nuclei (%) [10]: 68% | Population Hoechst High Intensity Objects (%) [10]: 10% | Population Membrane Permeable-Phenotype (%) [10]: 18% | Population Mitochondria Different-Phenotype (%) [10]: 3% | Population Mitotic Cells (%) [10]: 33% | Population Normal (%) [10]: 89% | Population Pyknosed Nuclei (%) [10]: 3% | Population Tubulin-Different-Phenotype (%) [10]: 57% | Total Cell Count [10]: 88 | Population Apoptotic (%) [11]: 69% | Population Fragmented Nuclei (%) [11]: 50% | Population Healthy Nuclei (%) [11]: 31% | Population Hoechst High Intensity Objects (%) [11]: 20% | Population Membrane Permeable-Phenotype (%) [11]: 22% | Population Mitochondria Different-Phenotype (%) [11]: 62% | Population Mitotic Cells (%) [11]: 30% | Population Normal (%) [11]: 79% | Population Pyknosed Nuclei (%) [11]: 18% | Population Tubulin-Different-Phenotype (%) [11]: 90% | Total Cell Count [11]: 159 | Population Apoptotic (%) [12]: 75% | Population Fragmented Nuclei (%) [12]: 32% | Population Healthy Nuclei (%) [12]: 61% | Population Hoechst High Intensity Objects (%) [12]: 5% | Population Membrane Permeable-Phenotype (%) [12]: 2% | Population Mitochondria Different-Phenotype (%) [12]: 84% | Population Mitotic Cells (%) [12]: 25% | Population Normal (%) [12]: 94% | Population Pyknosed Nuclei (%) [12]: 6% | Population Tubulin-Different-Phenotype (%) [12]: 92% | Total Cell Count [12]: 135
